Measurements published in ChEMBL document CHEMBL1123563, “New antifilarial agents. 1. Epoxy sulfonamides and ethynesulfonamides” (J Med Chem, 1987).
Activity calls are given as the source filed them.

Key:
[1] = test system: molinema dessetae; assay: Antifilarial activity against Molinema dessetae in vivo against male adult worms at a dose of 200 mg/kg subcutaneously once a day for 5 days; Inactive; type: functional, organism-based; design: dose 200 mg/kg
Outline: (§1)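 Proechimys oris of both sexes were each infected with 200 infective larvae dissected from Aedes aegypti mosquitoes. Microfilaremia was checked, and the rodents were treated 150–180 days post-infection. Compound was given subcutaneously as a 1% carboxymethylcellulose suspension once daily for 5 consecutive days. Microfilaremia was followed for 6 weeks, then adult male and female worms were counted at autopsy. A compound was scored active if no males and ≤1.6 females were found (p = 0.12).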

[2] = Antifilarial activity against Molinema dessetae in vivo in Proechimys oris the natural host at a dose of 200 mg/kg subcutaneously once a day for 5 days. Value is expressed as number of infected P. oris.; type: functional; conditions: route subcutaneous; outline: as §1
[3] = Effective concentration of compound necessary to kill 50% of infective larvae of Molinema dessetae after 7 days was determined in vitro; type: functional
[4] = test system: molinema dessetae; assay: Effective concentration of compound necessary to kill 90% of infective larvae of Molinema dessetae after 7 days was determined in vitro; Value ranges from 20-100; type: functional
Outline: (§2)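 Infective larvae from the intermediate host were decontaminated and held 20 per 1.5 mL in a biphasic medium: L929 feeder layer with RPMI and fetal calf serum (90:10), plus penicillin and streptomycin. Compound solutions at several concentrations were made in DMSO, and 10 μL of each was added. After 7 days, survival was corrected by control, in duplicate runs. EC ranges are given in μM.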

[5] = test system: molinema dessetae; assay: Antifilarial activity against Molinema dessetae in vivo against female adult worms at a dose of 200 mg/kg subcutaneously once a day for 5 days; Inactive; type: functional, organism-based; design: dose 200 mg/kg; outline: as §1
[6] = test system: molinema dessetae; assay: Antifilarial activity against Molinema dessetae in vivo against female adult worms at a dose of 10 mg/kg subcutaneously once a day for 5 days; Active; type: functional, organism-based; design: dose 10 mg/kg; outline: as §1
[7] = test system: molinema dessetae; assay: Antifilarial activity against Molinema dessetae in vivo against male adult worms at a dose of 10 mg/kg subcutaneously once a day for 5 days; Active; type: functional, organism-based; design: dose 10 mg/kg; outline: as §1
[8] = Antifilarial activity against Molinema dessetae in vivo in Proechimys oris the natural host at a dose of 10 mg/kg subcutaneously once a day for 5 days. Value is expressed as number of infected P. oris.; type: functional; conditions: route subcutaneous; outline: as §1
[9] = Effective concentration of compound necessary to kill 50% of infective larvae of Molinema dessetae after 7 days was determined in vitro; Value ranges from 20-100; type: functional; outline: as §2
[10] = Effective concentration of compound necessary to kill 50% of infective larvae of Molinema dessetae after 7 days was determined in vitro; Value ranges from 100-500; type: functional; outline: as §2
[11] = test system: molinema dessetae; assay: Effective concentration of compound necessary to kill 90% of infective larvae of Molinema dessetae after 7 days was determined in vitro; Value ranges from 100-500; type: functional; outline: as §2
[12] = test system: molinema dessetae; assay: Antifilarial activity against Molinema dessetae in vivo against female adult worms at a dose of 200 mg/kg subcutaneously once a day for 5 days; type: functional, organism-based; design: dose 200 mg/kg; outline: as §1
[13] = test system: molinema dessetae; assay: Antifilarial activity against Molinema dessetae in vivo against female adult worms at a dose of 100 mg/kg subcutaneously once a day for 5 days; Inactive; type: functional, organism-based; design: dose 100 mg/kg; outline: as §1
[14] = test system: molinema dessetae;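 note: in vitro assay on infective-stage larvae, EC90 being the concentration lethal to 90% of larvae after 7 days of exposure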
[15] = test system: molinema dessetae; assay: Antifilarial activity against Molinema dessetae in vivo against male adult worms at a dose of 100 mg/kg subcutaneously once a day for 5 days; Inactive; type: functional, organism-based; design: dose 100 mg/kg; outline: as §1
[16] = Antifilarial activity against Molinema dessetae in vivo in Proechimys oris the natural host at a dose of 100 mg/kg subcutaneously once a day for 5 days. Value is expressed as number of infected P. oris.; type: functional; conditions: route subcutaneous; outline: as §1
[17] = test system: molinema dessetae; assay: Antifilarial activity against Molinema dessetae in vivo against male adult worms at a dose of 100 mg/kg subcutaneously once a day for 5 days; Active; type: functional, organism-based; design: dose 100 mg/kg; outline: as §1
[18] = test system: molinema dessetae; assay: Antifilarial activity against Molinema dessetae in vivo against female adult worms at a dose of 200 mg/kg subcutaneously once a day for 5 days; Active; type: functional, organism-based; design: dose 200 mg/kg; outline: as §1
[19] = test system: molinema dessetae; assay: Antifilarial activity against Molinema dessetae in vivo against male adult worms at a dose of 200 mg/kg subcutaneously once a day for 5 days; Active; type: functional, organism-based; design: dose 200 mg/kg; outline: as §1
[20] = test system: molinema dessetae; assay: Antifilarial activity against Molinema dessetae in vivo against female adult worms at a dose of 10 mg/kg subcutaneously once a day for 5 days; Inactive; type: functional, organism-based; design: dose 10 mg/kg; outline: as §1
[21] = test system: molinema dessetae; assay: Antifilarial activity against Molinema dessetae in vivo against female adult worms at a dose of 100 mg/kg subcutaneously once a day for 5 days; Active; type: functional, organism-based; design: dose 100 mg/kg; outline: as §1
[22] = test system: molinema dessetae; assay: Antifilarial activity against Molinema dessetae in vivo in Proechimys oris the natural host at a dose of 0.2 mg/kg subcutaneously once a day for 5 days. Value is expressed as number of infected P. oris.; type: functional, organism-based; design: dose 0.2 mg/kg
[23] = test system: molinema dessetae; assay: Antifilarial activity against Molinema dessetae in vivo against female adult worms at a dose of 0.2 mg/kg subcutaneously once a day for 5 days; Active; type: functional, organism-based; design: dose 0.2 mg/kg
[24] = test system: molinema dessetae; assay: Antifilarial activity against Molinema dessetae in vivo against male adult worms at a dose of 0.2 mg/kg subcutaneously once a day for 5 days; Active; type: functional, organism-based; design: dose 0.2 mg/kg
[25] = Antifilarial activity against Molinema dessetae in vivo in Proechimys oris the natural host at a dose of 40 mg/kg subcutaneously once a day for 5 days. Value is expressed as number of infected P. oris.; type: functional; conditions: route subcutaneous
[26] = test system: molinema dessetae; assay: Antifilarial activity against Molinema dessetae in vivo against male adult worms at a dose of 40 mg/kg subcutaneously once a day for 5 days; Active; type: functional, organism-based; design: dose 40 mg/kg
[27] = test system: molinema dessetae; assay: Antifilarial activity against Molinema dessetae in vivo against female adult worms at a dose of 40 mg/kg subcutaneously once a day for 5 days; Active; type: functional, organism-based; design: dose 40 mg/kg

Molecule	Activity [1]	Activity [2]	EC50 [3] [µM]	Activity [5]	EC90 [14] [µM]	also measured
CCOC(=O)N1CCN(S(=O)(=O)C2OC2c2ccccc2)CC1 (configuration not stated)	inactive	2	< 20	inactive	–	EC90 [4]: 100 µM
CN1CCN(S(=O)(=O)[C@@H]2O[C@H]2c2ccccc2)CC1	–	–	–	–	–	Activity [6]: Active; Activity [7]: Active; Activity [8]: 4; EC50 [9]: 100 µM; EC90 [4]: 100 µM
IVERMECTIN [listing 1 of 2 here]	–	–	< 20	–	–	–
Cc1cccc(C2OC2S(=O)(=O)N2CCN(C)CC2)c1 (configuration not stated)	–	–	–	–	–	EC50 [10]: 500 µM; EC90 [11]: 500 µM
CCCN1CCN(S(=O)(=O)C2OC2c2ccccc2)CC1 (configuration not stated)	inactive	2	–	–	–	Activity [12]: inactive; EC50 [9]: 100 µM; EC90 [11]: 500 µM
O=C(CN1CCOCC1)c1ccccc1	–	–	> 500	–	> 500	Activity [13]: inactive; Activity [15]: inactive; Activity [16]: 2
O=S(=O)(C1OC1c1ccccc1)N1CCN(c2cccc(C(F)(F)F)c2)CC1 (configuration not stated)	inactive	2	–	inactive	–	EC50 [9]: 100 µM; EC90 [4]: 100 µM
O=S(=O)(C#Cc1ccccc1)N1CCOCC1	–	2	< 20	–	< 20	Activity [17]: Active; Activity [8]: 2; Activity [18]: Active; Activity [19]: Active; Activity [16]: 2; Activity [20]: inactive
O=S(=O)(C1OC1c1ccc(Cl)cc1)N1CCOCC1 (configuration not stated)	inactive	2	–	inactive	–	EC50 [9]: 100 µM; EC90 [11]: 500 µM
O=C(CS(=O)(=O)N1CCOCC1)c1ccccc1	inactive	2	> 500	inactive	> 500	–
O=[N+]([O-])c1ccc(C2OC2S(=O)(=O)N2CCOCC2)cc1 (configuration not stated)	–	–	< 20	–	< 20	–
O=S(=O)(C1OC1c1ccc(Cl)c(Cl)c1)N1CCCC1 (configuration not stated)	–	–	–	–	–	EC50 [9]: 100 µM; EC90 [4]: 100 µM
Cc1ccccc1C1OC1S(=O)(=O)N1CCOCC1 (configuration not stated)	inactive	1	< 20	inactive	< 20	–
CN1CCN(CC(=O)c2ccccc2)CC1	–	–	> 500	–	> 500	Activity [13]: inactive; Activity [15]: inactive; Activity [16]: 1
O=S(=O)(C1CC1c1ccccc1)N1CCOCC1 (configuration not stated)	inactive	2	–	inactive	–	–
O=S(=O)(/C=C\c1ccccc1)N1CCOCC1	–	–	–	–	> 500	EC50 [10]: 500 µM
CC1OC1S(=O)(=O)N(C)C (configuration not stated)	inactive	2	–	inactive	–	EC50 [9]: 100 µM; EC90 [11]: 500 µM
C=C(CS(=O)(=O)N1CCN(C)CC1)c1ccccc1	–	–	–	–	> 500	EC50 [10]: 500 µM
O=S(=O)([C@@H]1O[C@@H]1c1ccccc1)N1CCOCC1	inactive	2	–	inactive	–	EC50 [9]: 100 µM; EC90 [11]: 500 µM
C[C@@]1(c2ccccc2)O[C@@H]1S(=O)(=O)N1CCOCC1	inactive	2	> 500	inactive	> 500	–
CN1CCN(S(=O)(=O)C2CC2c2ccccc2)CC1 (configuration not stated)	inactive	2	–	inactive	> 500	EC50 [10]: 500 µM
O=S(=O)(C1OC1c1ccccc1)N1CCN(c2ccccc2)CC1 (configuration not stated)	–	–	–	–	–	Activity [13]: inactive; Activity [15]: inactive; EC50 [9]: 100 µM; Activity [16]: 2; EC90 [4]: 100 µM

Molecule	Activity [1]	Activity [2]	EC50 [3] [µM]	Activity [5]	EC90 [14] [µM]	also measured
C[C@]1(c2ccccc2)O[C@@H]1S(=O)(=O)N1CCOCC1	inactive	2	> 500	inactive	> 500	–
Cc1cccc(C2OC2S(=O)(=O)N2CCOCC2)c1 (configuration not stated)	inactive	2	< 20	inactive	< 20	–
CN1CCN(S(=O)(=O)/C=C/c2ccccc2)CC1	inactive	1	–	inactive	> 500	EC50 [10]: 500 µM
O=S(=O)([C@@H]1O[C@H]1c1ccccc1)N1CCOCC1	–	–	–	–	–	Activity [17]: Active; EC50 [9]: 100 µM; Activity [16]: 3; EC90 [4]: 100 µM; Activity [21]: Active
CN1CCN(S(=O)(=O)CC(=O)c2ccccc2)CC1	–	–	> 500	–	> 500	–
CCCCCCc1ccc(C2OC2S(=O)(=O)N2CCOCC2)cc1 (configuration not stated)	inactive	1	–	inactive	–	–
Cc1ccc(C2OC2S(=O)(=O)N2CCN(C)CC2)cc1 (configuration not stated)	inactive	2	–	inactive	–	EC50 [9]: 100 µM; EC90 [11]: 500 µM
CN1CCNCC1 [METHYLPIPERAZINE]	–	–	> 500	–	> 500	–
CN1CCN(S(=O)(=O)[C@@H]2O[C@@H]2c2ccccc2)CC1	–	–	–	–	–	Activity [13]: inactive; Activity [15]: inactive; EC50 [9]: 100 µM; EC90 [11]: 500 µM; Activity [16]: 2
CN(C)S(=O)(=O)C#Cc1ccccc1	–	2	–	inactive	> 500	EC50 [10]: 500 µM; Activity [19]: Active
C[C@@H]1O[C@H]1S(=O)(=O)N1CCOCC1	inactive	2	> 500	inactive	> 500	–
O=S(=O)(C1OC1c1ccc(Cl)c(Cl)c1)N1CCOCC1 (configuration not stated)	–	2	< 20	–	–	Activity [18]: Active; Activity [19]: Active; EC90 [4]: 100 µM
CN1CCN(S(=O)(=O)C#Cc2ccccc2)CC1	inactive	1	< 20	inactive	< 20	–
CN(C)S(=O)(=O)[C@@H]1O[C@@H]1c1ccccc1	–	–	–	–	–	EC50 [10]: 500 µM; EC90 [11]: 500 µM
IVERMECTIN [listing 2 of 2 here]	–	–	–	–	< 20	Activity [22]: 2; Activity [23]: Active; Activity [24]: Active
C1COCCN1 [MORPHOLINE]	–	–	> 500	–	> 500	–
Cc1ccc(C(=O)Nc2ccc(S(=O)(=O)O)c3cc(S(=O)(=O)O)cc(S(=O)(=O)O)c23)cc1NC(=O)c1cccc(NC(=O)Nc2cccc(C(=O)Nc3cc(C(=O)Nc4ccc(S(=O)(=O)O)c5cc(S(=O)(=O)O)cc(S(=O)(=O)O)c45)ccc3C)c2)c1 [SURAMIN]	–	–	–	–	–	Activity [25]: 2; Activity [26]: Active; EC50 [10]: 500 µM; Activity [27]: Active; EC90 [11]: 500 µM
CN(C)S(=O)(=O)/C=C\c1ccccc1	–	–	–	–	–	EC50 [10]: 500 µM; EC90 [11]: 500 µM
CCN(CC)C(=O)N1CCN(C)CC1 [DIETHYLCARBAMAZINE]	–	2	> 500	–	> 500	Activity [18]: Active; Activity [19]: Active
C[C@H]1O[C@H]1S(=O)(=O)N1CCOCC1	–	–	–	–	> 500	EC50 [10]: 500 µM
O=S(=O)(/C=C/c1ccccc1)N1CCOCC1	inactive	2	> 500	inactive	> 500	–
